Laboratory results from ChEMBL document CHEMBL4371044, “Celastrol Promotes Weight Loss in Diet-Induced Obesity by Inhibiting the Protein Tyrosine Phosphatases PTP1B and TCPTP in the Hypothalamus” (J Med Chem, 2018).
Calls of active or inactive are those of the source. No cut-off for these calls is given here.

Key:
[1] = target: T1, Tyrosine-protein phosphatase non-receptor type 2 (Homo sapiens) (UniProt P17706); experiment: Inhibition of human N-terminal His6-tagged TCPTP catalytic domain (1 to 296 residues) expressed in Escherichia coli strain Rosetta2 (DE3) by NMR spectroscopy
T1 sequence (whole entry): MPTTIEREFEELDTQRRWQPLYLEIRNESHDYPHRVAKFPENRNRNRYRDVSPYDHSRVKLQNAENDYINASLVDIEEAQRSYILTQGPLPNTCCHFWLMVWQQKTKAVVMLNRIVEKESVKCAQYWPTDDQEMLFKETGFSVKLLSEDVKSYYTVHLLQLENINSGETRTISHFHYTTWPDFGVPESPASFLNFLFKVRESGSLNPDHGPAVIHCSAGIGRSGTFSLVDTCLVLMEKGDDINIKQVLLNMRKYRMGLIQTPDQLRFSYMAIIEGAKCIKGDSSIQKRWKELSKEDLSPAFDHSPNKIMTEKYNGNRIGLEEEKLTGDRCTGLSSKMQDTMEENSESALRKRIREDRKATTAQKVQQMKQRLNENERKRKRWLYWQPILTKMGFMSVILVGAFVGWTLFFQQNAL

[2] = target: T2, Tyrosine-protein phosphatase non-receptor type 11 (Homo sapiens, UniProt Q06124); experiment: Inhibition of human SHP2 (246 to 527 residues) expressed in Escherichia coli strain BL21(DE3) using DiFMUP as substrate preincubated for 10 mins followed by substrate addition and measured after 10 mins by fluorescence assay
T2 sequence (Q06124 whole entry): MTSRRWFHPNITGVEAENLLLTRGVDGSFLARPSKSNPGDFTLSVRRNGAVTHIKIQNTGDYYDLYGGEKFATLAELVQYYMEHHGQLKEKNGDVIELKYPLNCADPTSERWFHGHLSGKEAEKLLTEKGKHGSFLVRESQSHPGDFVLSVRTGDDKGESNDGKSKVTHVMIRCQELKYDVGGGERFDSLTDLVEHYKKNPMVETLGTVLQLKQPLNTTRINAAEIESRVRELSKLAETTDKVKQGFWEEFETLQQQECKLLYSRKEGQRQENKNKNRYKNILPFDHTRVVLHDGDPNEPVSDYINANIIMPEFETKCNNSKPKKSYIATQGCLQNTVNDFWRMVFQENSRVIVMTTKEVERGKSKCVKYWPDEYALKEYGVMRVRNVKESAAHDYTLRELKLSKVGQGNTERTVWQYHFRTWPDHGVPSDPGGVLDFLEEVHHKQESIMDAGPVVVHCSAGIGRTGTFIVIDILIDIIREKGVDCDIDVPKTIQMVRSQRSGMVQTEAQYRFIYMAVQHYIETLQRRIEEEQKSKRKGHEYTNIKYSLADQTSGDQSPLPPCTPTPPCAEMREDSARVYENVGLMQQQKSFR
Procedure, shortened: (§1)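 Selectivity panel on enzymes expressed in E. coli BL21(DE3), purified by nickel affinity then size exclusion. DiFMUP fluorescence assay run as for PTP1B/TCPTP, with per-enzyme conditions in a supplementary table; nonlinear regression for IC50; three independent experiments.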

[3] = target: T3, Tyrosine-protein phosphatase non-receptor type 1 (Homo sapiens) (UniProt P18031); experiment: Reversible inhibition of human N-terminal His6-tagged PTP1B catalytic domain (1 to 298 residues) expressed in Escherichia coli strain Rosetta2 (DE3) at 10 times IC50 using DiFMUP as substrate preincubated for 30 mins followed by 100 fold compound dilution and substrate addition measured for 60 mins fluorescence assay
T3 sequence (whole entry): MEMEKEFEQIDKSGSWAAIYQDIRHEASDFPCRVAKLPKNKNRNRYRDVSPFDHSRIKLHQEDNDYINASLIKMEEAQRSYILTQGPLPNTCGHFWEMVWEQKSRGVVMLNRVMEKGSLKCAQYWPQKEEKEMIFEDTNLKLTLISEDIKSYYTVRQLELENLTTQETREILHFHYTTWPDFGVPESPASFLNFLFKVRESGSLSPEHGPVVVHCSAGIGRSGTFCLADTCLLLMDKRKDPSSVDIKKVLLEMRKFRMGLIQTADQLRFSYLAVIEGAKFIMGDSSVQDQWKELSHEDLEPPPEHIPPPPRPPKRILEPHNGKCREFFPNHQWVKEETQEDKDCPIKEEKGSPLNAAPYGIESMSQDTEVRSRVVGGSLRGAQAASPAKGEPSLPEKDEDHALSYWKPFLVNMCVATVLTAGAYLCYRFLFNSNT

[4] = target: T4, Tyrosine-protein phosphatase non-receptor type 1 (Homo sapiens, UniProt P18031); experiment: Binding affinity to human N-terminal His6-tagged PTP1B catalytic domain (1 to 298 residues) expressed in Escherichia coli strain Rosetta2 (DE3) by switch sense technology based assay
T4 sequence (P18031 whole entry): T3 sequence (whole entry)
Procedure, shortened: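 switchSENSE, fluorescence proximity mode: PTP1B1−298 immobilized on chip, analyte injected at increasing concentrations up to 100 μM at 100 μL/min in PE40 buffer (10 mM phosphate pH 7.4, 40 mM NaCl, 50 μM EGTA/EDTA, 0.05% Tween 20). Buffer rinse for dissociation, recorded at the three highest concentrations; kon, koff, KD fitted.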

[5] = system: Mus musculus; experiment: Antiobesity activity in high fat diet-induced obese Ptpn1fl/fl null C57BL/6 mouse assessed as hypophagia at 100 ug/kg, ip for 10 consecutive days; format: functional, organism-based
[6] = target: Phosphatidylinositol 3,4,5-trisphosphate 3-phosphatase and dual-specificity protein phosphatase PTEN (Homo sapiens, UniProt P60484); experiment: Inhibition of human PTEN (1 to 403 residues) expressed in Escherichia coli strain BL21(DE3) using DiFMUP as substrate preincubated for 10 mins followed by substrate addition and measured after 10 mins by fluorescence assay
[7] = target: T3, Tyrosine-protein phosphatase non-receptor type 1 (Homo sapiens); experiment: Binding affinity to human N-terminal His6-tagged PTP1B catalytic domain (1 to 298 residues) expressed in Escherichia coli strain Rosetta2 (DE3) by NMR spectroscopy
Procedure, shortened: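 100 μM 2H(~70%)/15N-labelled PTP1B1−298 in 100 mM d11-Tris pH 7.5, 75 mM NaCl, 10% D2O at 20 °C. Compound added to 250 μM (0.5% DMSO-d6); 1H,15N TROSY at 800 MHz against DMSO-only reference; amide chemical shift perturbations computed.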

[8] = Inhibition of mouse LMPTP-B (1 to 158 residues) expressed in Escherichia coli strain BL21(DE3) using DiFMUP as substrate preincubated for 10 mins followed by substrate addition and measured after 10 mins by fluorescence assay; procedure, shortened: as §1
[9] = target: T4, Tyrosine-protein phosphatase non-receptor type 1; experiment: Inhibition of human N-terminal His6-tagged PTP1B catalytic domain (1 to 393 residues) expressed in Escherichia coli strain Rosetta2 (DE3) using DiFMUP as substrate preincubated for 10 mins followed by substrate addition and measured after 10 mins by fluorescence assay
Procedure, shortened: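 Tag-cleaved, SEC-purified enzyme at 1 nM, preincubated 10 min with compound at 15 concentrations from 0–500 μM (5% DMSO final) in 25 mM Bis-Tris propane pH 7.5, 50 mM NaCl, 2 mM EDTA. DiFMUP added at each construct's Km (10, 7, 10, 9 μM for PTP1B1−298, PTP1B1−393, TCPTP1−296, TCPTP1−336). Read ex 358/em 455 nm continuously 10 min at 37 °C; triplicate; log(inhibitor)-response fit.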

Sequence of Phosphatidylinositol 3,4,5-trisphosphate 3-phosphatase and dual-specificity protein phosphatase PTEN (P60484 whole entry, the tested form may be a part): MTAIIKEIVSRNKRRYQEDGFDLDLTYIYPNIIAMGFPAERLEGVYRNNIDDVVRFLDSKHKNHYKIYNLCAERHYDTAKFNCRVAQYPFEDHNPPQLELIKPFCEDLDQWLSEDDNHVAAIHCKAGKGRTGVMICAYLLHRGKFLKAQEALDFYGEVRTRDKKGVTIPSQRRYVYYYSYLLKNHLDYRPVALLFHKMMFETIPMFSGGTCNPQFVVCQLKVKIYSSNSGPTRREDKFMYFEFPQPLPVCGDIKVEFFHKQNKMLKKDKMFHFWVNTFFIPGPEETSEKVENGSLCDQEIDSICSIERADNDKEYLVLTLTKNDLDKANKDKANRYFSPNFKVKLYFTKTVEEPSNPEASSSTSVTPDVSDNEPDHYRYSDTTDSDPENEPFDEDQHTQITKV

CC1=C(O)C(=O)C=C2C1=CC=C1[C@@]2(C)CC[C@@]2(C)[C@@H]3C[C@](C)(C(=O)O)CC[C@]3(C)CC[C@]12C [CELASTROL]
Activity [1]: Active | IC50 [2]: 4.1 µM | inhibition [3]: Active | Kd [4]: 6.08 µM | Activity [5]: Active | IC50 [6]: 13.3 µM | Activity [7]: Active | IC50 [8]: > 500 µM | IC50 [9]: 2.1 µM
